Assay results reported in article PMC4112416 (MedChemComm, 2014).
≈ marks a conversion by molar mass, not a printed value.

Experiments:
duplex DNA (dA60.dT60) = test: UV thermal denaturation of AT rich DNA duplex; assay type: binding; details: 10 μM ligand, 1 μM duplex, 10 mM sodium cacodylate, 0.1 mM EDTA, 100 mM NaCl, pH 7.0
[1] = system: prostate cancer cell line DU-145; test: Cytotoxicity, sulforhodamine B assay; assay type: cell-based; details: DU-145, 48 h treatment, SRB
[2] = biological target: T1, human DNA topoisomerase I (Homo sapiens, UniProt P11387); test: Inhibition assay against human DNA topoisomerase I; assay type: biochemical; details: 50 μM compound
T1 sequence (P11387 1-765): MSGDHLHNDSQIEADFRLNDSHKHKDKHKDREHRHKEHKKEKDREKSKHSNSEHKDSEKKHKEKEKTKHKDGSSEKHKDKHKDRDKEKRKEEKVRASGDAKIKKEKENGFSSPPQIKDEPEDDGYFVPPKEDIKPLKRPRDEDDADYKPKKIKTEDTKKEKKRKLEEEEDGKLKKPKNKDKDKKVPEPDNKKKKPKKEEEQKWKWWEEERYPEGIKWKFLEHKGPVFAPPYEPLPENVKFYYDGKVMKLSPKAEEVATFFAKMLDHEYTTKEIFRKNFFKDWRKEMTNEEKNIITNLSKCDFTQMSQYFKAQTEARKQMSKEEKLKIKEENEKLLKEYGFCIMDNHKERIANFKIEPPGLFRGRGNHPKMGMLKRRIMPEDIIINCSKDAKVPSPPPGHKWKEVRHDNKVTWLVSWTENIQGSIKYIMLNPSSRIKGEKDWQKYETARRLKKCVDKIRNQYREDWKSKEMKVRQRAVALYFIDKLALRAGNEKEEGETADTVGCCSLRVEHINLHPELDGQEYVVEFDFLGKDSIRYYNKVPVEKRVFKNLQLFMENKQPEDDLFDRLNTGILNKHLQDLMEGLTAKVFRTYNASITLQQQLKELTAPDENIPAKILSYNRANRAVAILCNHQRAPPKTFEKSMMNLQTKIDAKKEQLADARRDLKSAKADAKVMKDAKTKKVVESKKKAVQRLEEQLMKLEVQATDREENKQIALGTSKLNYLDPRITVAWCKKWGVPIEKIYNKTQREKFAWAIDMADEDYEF

E. coli DNA gyrase = E. coli DNA gyrase (Escherichia coli, UniProt P0AES4+P0AES6); test: Inhibition assay against E. coli DNA gyrase; assay type: biochemical; details: 1 to 50 μM compound
[3] = biological target: human DNA topoisomerase II (Homo sapiens, UniProt P11388); test: Inhibition assay against human DNA topoisomerase II; assay type: biochemical; details: 50 μM compound
How it was run: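 Relaxation of 200 ng supercoiled pBAD-GFPuv by 4 units human topoisomerase II. Compound final 5–50 μM (10 and 50 μM in gel panels). 30 min at 37 °C, stopped by phenol extraction. Run on 1% agarose without chloroquine and ethidium-stained. (−) supercoiled band was quantified as a fraction of all topoisomers.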

[4] = biological target: E. coli DNA topoisomerase I (Escherichia coli, UniProt P06612); test: Inhibition assay against E. coli DNA topoisomerase I; assay type: biochemical; details: gel titration, 6 nM enzyme
S. aureus 33591 = test: MIC by microbroth dilution; assay type: cell-based; details: Staphylococcus aureus, 33591, 24 h, read-out: MIC S2
How it was run: (§1)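 CLSI microbroth dilution in Mueller-Hinton broth. Log-phase cultures (37 °C, shaking) were pelleted and resuspended in 0.85% saline to OD625 0.1, giving final 5×10^5 CFU/mL. Triplicate wells were incubated 24 h at 37 °C and read at OD625. MIC is given as a range where no sharp growth inflection occurred.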

E. faecalis 29212 = test: MIC by microbroth dilution; assay type: cell-based; details: Enterococcus faecalis, 29212, 24 h, read-out: MIC S6
How it was run: as §1

[5] = Cytotoxicity, sulforhodamine B assay; assay type: cell-based; details: human, DU-145 prostate cancer cells

Sequence of human DNA topoisomerase II (P11388 whole entry): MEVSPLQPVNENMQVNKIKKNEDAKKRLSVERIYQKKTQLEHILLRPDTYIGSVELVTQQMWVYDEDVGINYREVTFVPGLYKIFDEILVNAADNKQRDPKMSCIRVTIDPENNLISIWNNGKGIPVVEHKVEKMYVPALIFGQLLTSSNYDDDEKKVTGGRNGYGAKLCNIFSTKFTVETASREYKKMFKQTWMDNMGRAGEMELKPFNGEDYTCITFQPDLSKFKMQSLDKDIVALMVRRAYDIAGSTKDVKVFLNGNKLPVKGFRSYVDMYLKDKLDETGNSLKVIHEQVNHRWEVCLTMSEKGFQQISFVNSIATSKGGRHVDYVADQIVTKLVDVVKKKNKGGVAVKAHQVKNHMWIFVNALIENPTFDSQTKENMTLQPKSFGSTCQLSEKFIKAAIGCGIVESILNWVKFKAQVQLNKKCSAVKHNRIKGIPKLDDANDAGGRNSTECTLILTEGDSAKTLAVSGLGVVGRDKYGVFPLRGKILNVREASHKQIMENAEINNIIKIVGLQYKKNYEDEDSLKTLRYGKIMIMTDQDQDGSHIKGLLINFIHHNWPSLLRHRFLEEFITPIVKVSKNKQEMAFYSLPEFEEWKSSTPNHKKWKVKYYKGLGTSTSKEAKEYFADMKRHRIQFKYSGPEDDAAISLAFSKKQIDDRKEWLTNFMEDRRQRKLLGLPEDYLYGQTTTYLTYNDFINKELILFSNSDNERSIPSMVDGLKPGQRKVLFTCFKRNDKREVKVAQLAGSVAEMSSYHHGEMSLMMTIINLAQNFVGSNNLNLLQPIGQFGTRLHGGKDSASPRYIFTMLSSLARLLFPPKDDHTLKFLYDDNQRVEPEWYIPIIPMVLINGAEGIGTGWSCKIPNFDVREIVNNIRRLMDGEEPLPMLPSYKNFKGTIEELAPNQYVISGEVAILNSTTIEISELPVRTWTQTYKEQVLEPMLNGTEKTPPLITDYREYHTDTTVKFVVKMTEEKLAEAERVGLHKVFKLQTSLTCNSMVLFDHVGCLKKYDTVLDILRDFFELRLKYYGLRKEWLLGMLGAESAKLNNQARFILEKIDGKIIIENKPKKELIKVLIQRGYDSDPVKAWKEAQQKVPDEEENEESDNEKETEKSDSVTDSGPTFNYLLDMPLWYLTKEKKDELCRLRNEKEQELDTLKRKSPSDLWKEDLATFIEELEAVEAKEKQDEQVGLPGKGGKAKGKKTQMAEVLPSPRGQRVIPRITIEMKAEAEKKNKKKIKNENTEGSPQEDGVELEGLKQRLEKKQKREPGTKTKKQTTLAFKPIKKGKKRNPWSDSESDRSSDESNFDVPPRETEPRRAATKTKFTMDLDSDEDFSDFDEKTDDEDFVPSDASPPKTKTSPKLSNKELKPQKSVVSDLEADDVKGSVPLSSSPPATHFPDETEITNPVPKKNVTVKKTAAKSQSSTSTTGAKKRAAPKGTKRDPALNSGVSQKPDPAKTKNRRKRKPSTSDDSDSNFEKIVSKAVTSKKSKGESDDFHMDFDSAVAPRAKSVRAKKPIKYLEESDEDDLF
Sequence of E. coli DNA topoisomerase I (P06612 whole entry): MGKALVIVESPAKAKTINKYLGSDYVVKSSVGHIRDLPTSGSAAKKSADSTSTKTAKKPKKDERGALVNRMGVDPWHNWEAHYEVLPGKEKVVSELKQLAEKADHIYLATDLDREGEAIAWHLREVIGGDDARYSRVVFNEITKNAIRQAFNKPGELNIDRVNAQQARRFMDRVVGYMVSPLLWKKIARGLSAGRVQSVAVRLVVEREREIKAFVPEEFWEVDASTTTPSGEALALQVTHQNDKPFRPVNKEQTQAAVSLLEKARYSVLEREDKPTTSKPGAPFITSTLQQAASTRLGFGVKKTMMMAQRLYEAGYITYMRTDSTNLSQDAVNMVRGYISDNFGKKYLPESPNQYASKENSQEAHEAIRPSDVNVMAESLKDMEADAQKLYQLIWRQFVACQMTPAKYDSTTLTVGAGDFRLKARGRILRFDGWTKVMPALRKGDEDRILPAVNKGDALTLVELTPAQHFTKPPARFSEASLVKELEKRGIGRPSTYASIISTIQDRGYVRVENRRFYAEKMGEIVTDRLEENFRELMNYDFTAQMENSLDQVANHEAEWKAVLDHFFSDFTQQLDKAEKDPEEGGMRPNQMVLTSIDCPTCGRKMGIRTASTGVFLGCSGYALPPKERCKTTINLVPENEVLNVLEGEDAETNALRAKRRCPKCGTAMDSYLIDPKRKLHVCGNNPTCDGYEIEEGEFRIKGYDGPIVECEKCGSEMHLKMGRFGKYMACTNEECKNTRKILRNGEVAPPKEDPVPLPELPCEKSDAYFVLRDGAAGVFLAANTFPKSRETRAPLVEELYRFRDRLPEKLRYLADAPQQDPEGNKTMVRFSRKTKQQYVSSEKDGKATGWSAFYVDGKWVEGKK
Sequence of E. coli DNA gyrase (P0AES4 whole entry, one chain of several): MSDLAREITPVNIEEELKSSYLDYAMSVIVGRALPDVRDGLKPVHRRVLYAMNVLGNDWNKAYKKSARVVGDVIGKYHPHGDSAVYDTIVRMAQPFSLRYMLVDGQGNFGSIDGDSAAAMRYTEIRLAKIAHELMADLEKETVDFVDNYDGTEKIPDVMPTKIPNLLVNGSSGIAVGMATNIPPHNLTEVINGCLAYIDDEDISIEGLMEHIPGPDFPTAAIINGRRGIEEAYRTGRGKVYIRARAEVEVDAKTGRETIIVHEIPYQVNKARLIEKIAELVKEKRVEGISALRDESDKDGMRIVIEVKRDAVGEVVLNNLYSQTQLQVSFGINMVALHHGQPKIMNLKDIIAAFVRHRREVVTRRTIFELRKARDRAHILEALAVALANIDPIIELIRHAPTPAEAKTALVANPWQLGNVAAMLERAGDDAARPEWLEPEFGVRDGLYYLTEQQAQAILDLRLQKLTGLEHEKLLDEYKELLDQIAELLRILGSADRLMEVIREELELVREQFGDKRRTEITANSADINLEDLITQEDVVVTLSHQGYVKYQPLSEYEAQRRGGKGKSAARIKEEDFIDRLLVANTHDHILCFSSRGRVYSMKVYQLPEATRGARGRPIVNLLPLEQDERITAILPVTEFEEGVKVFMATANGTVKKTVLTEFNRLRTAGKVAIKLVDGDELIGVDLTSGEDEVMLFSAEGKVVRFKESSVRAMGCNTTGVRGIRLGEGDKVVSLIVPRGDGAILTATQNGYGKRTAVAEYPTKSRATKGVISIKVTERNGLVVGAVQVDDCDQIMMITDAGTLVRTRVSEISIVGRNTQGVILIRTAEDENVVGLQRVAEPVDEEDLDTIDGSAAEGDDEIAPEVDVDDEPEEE

SMILES	Tm (duplex DNA (dA60.dT60)) [°C]	inhibition of human DNA topoisomerase II activities [3]	concentration needed to completely inhibit the activities of E. coli DNA topoisomerase I [4]	MIC (E. faecalis 29212) [µg/mL]	further results
C#CCCCCOc1ccc(-c2nc3ccc(-c4nc5ccc(N6CCN(C)CC6)cc5[nH]4)cc3[nH]2)cc1 [DPA 152, 2′-(4-(hex-5-ynyloxy)phenyl)-6-(4-methylpiperazin-1-yl)-1H,3′H-2,5′-bibenzo[d]imidazole]	83.4				cytotoxicity relative to Hoechst 33242 [1]: nearly twice as toxic as Hoechst 33242
CN1CCN(c2ccc3[nH]c(-c4ccc5[nH]c(-c6ccc(O)cc6)nc5c4)nc3c2)CC1 [Hoechst 33258]	87.1	completely inhibit	approximately 20 μM	16 to 32 (≈ 37.7 to 75.4 µM)	supercoiled DNA template prevented from relaxation by human DNA topoisomerase I [2]: about 70%; inhibition of DNA gyrase's activities (E. coli DNA gyrase): did not inhibit; MIC (S. aureus 33591): 16 to 32 µg/mL (≈ 37.7 to 75.4 µM)
CCOc1ccc(-c2nc3cc(-c4nc5cc(N6CCN(C)CC6)ccc5[nH]4)ccc3[nH]2)cc1 [Hoechst 33342]	86.6			16 to 32 (≈ 35.4 to 70.7 µM)	
C#CCOCCCCOc1ccc(-c2nc3ccc(-c4nc5ccc(N6CCN(C)CC6)cc5[nH]4)cc3[nH]2)cc1 [DPA 154, 6-(4-methylpiperazin-1-yl)-2′-(4-(4-(prop-2-ynyloxy)butoxy)phenyl)-1H,3′H-2,5′-bibenzo[d]imidazole]	85.9				
C#CCCCCCCCCCOc1ccc(-c2nc3ccc(-c4nc5ccc(N6CCN(C)CC6)cc5[nH]4)cc3[nH]2)cc1 [DPA 153, 6-(4-methylpiperazin-1-yl)-2′-(4-(undec-10-ynyloxy)phenyl)-1H,3′H-2,5′-bibenzo[d]imidazole]	70.5				IC50 at 48 h [5]: > 10 µM
C#CCOc1ccc(-c2nc3ccc(-c4nc5ccc(N6CCN(C)CC6)cc5[nH]4)cc3[nH]2)cc1 [DPA 151, 6-(4-methylpiperazin-1-yl)-2′-(4-(prop-2-ynyloxy)phenyl)-1H,3′H-2,5′-bibenzo[d]imidazole]	85.4	partially inhibit	approximately 5 μM		
